Assay results as given in article PMC6448596 (Cell reports, 2019).

Tests used:
THP-1 cells = test: Proliferation assay; assay type: cell-based; conditions: Homo sapiens, THP-1, 72 h
Outline: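 THP-1 cells were grown in RPMI-1640 with 0.05 mM 2-mercaptoethanol and 10% FBS. Cells were plated 5,000/well with ≥5 two-fold dilutions of test compound (top 50 μM, 0.1% DMSO final), in triplicate wells with ≥2 biological replicates.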

MA93 cells = test: Proliferation assay; assay type: cell-based; conditions: Homo sapiens, 72 h
Outline: (§1)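 CellTiter-Glo at 2,000 cells/well. MA93 Ras and MA93 FLT3/ITD were maintained in IMDM/20% FBS. Parental MA93 received IMDM/20% FBS plus 10 ng/mL human SCF, TPO, FLT3L, IL3 and IL6. Dosing used ≥5 two-fold dilutions from 50 μM top, 0.1% DMSO final, in triplicate wells with ≥2 biological replicates. Plates ran 72 h at 37°C, followed by 30 min reagent incubation at RT in the dark. GI50 came from DMSO-normalized luminescence.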

MV4:11 cells [1] = test: Proliferation assay; assay type: cell-based, human; conditions: MV4:11, 3 days, mean with SEM
Outline: (§2)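 CellTiter-Glo, 5,000 cells/well. Cells received 0.1% DMSO or at least five two-fold dilutions of test compound (top 50 μM, final DMSO 0.1%), in triplicate wells and ≥2 biological replicates, for 72 h at 37°C. Reagent was added after equilibration to RT, with 30 min dark incubation before luminescence. Signals were normalized to DMSO wells and GI50 obtained by curve fitting. Curve error bars are SEM.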

MV4:11 cells [2] = test: Induction of apoptosis; assay type: cell-based, human; conditions: 2 μM, up to 6 days
Outline: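 MV4:11 cells were exposed 0–6 days to 2 μM test compound, negative control or 0.1% DMSO, with medium and compound refreshed on day 3. Camptothecin (2 μM, 4 h) served as positive control. 5 × 10^5 cells were stained with Alexa Fluor488–annexin V for 15 min, then propidium iodide for 10 min. Flow cytometry recorded ≥10,000 events, with doublet exclusion and quadrants set on unstained cells. Annexin V+/PI− % is from three biological replicates, SEM.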

MV4:11 cells [3] = test: Cell cycle analysis; assay type: cell-based, human; conditions: 2 μM, up to 6 days
Outline: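 1 million cells were fixed dropwise in ice-cold 70% ethanol (≥2 h, […]) and stained with PI (10 μg/mL) plus RNase for 20 min at RT in the dark. Flow: ≥10,000 events, doublets excluded. Three biological replicates, SEM.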

WDR5 [4] = test: Surface plasmon resonance direct affinity measurement; assay type: binding, Human
Outline: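 Enhanced SPR (eSPR) was run externally using purified WDR5 supplied by the authors. Test compounds were prepared as 30 mM DMSO stock solutions.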

WDR5 [5] = target: T1, WDR5 (Homo sapiens, UniProt P61964); test: 10-mer-Thr-FAM peptide TR-FRET competition assay; assay type: binding; conditions: Kd, corresponds to TR-FRET Ki of Table S1
WDR5 [6] = target: T1, WDR5; test: Western blot of endogenous WDR5 levels; assay type: cell-based; conditions: MV4:11, 4 µM, 24 hours
NOMO-1 cells = test: Proliferation assay; assay type: cell-based; conditions: Homo sapiens, NOMO-1, 72 h
Outline: as §2

[7] = tested on: PARP-1 cleavage in MV4:11 cells; test: Induction of PARP1 cleavage; assay type: cell-based, human; conditions: 2 μM
Outline: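 MV4:11 cells were treated 1, 2, 3 or 6 days with 2 μM test compound, its negative control or 0.1% DMSO. Cleaved PARP-1 was detected by western blot, with histone H3 as loading reference.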

MONO-Mac-6 cells = test: Proliferation assay; assay type: cell-based; conditions: Homo sapiens, MONO-MAC-6, 72 h
Outline: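 MONO-MAC-6 cells were maintained in RPMI with 10% FBS, non-essential amino acids and OPI supplement. CellTiter-Glo used 5,000 cells/well and ≥5 two-fold dilutions from 50 μM (0.1% DMSO final), in triplicate wells with ≥2 biological replicates, over 72 h at 37°C.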

[8] = tested on: ribosome protein gene expression in MV4:11 cells; test: RT-qPCR quantification of RPG mRNA expression; assay type: cell-based, human; conditions: MV4:11, three days, equal concentrations (4 µM) of OICR-9429 and C6
Outline: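 Cells were lysed in Trizol and total RNA isolated on columns with DNase digestion. 1 μg RNA was reverse transcribed with MuLV reverse transcriptase in 20 μl, then diluted three-fold in nuclease-free water before qPCR.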

[9] = tested on: gamma-H2AX in MV4:11 cells; test: gamma-H2AX immunofluorescence, DNA damage; assay type: cell-based, human; conditions: MV4:11, 4 µM
Outline: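 Cells were cytospun onto slides (100,000 cells, 800 rpm, 3 min) and immunostained for γ-H2AX. Mean nuclear γ-H2AX signal was quantified and compared with DMSO by one-way ANOVA with Dunnett's test.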

GDM-1 cells = test: Proliferation assay; assay type: cell-based; conditions: Homo sapiens, GDM-1, 72 h
Outline: as §2

[10] = tested on: NPM1 localisation in MV4:11 cells; test: Nucleophosmin; assay type: cell-based, human; conditions: MV4:11, 4 μM, 3 days
Outline: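 Cells were cytospun onto slides (100,000 cells, 800 rpm, 3 min) and immunostained for NPM. The per-cell nucleolar-to-nucleoplasmic NPM ratio was quantified from two biological replicates (SD). One-way ANOVA with Dunnett's test versus DMSO.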

WDR5 [11] = target: T1, WDR5; test: ChIP-Seq of WDR5; assay type: cell-based; conditions: MV4:11, 2 μM, 4 h
Outline: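 MV4:11 cells at 10^6/ml were treated 4 h with 2 μM test compound, negative control or 0.1% DMSO. Cells were concentrated to 4 × 10^6/ml in PBS, fixed in 1% formaldehyde for 10 min at RT and quenched with 125 mM glycine. They were lysed in 1% SDS FA buffer. Sheared chromatin was diluted to 0.1% SDS and immunoprecipitated overnight at 4°C with anti-WDR5 (D9E1I or 429A) or IgG on BSA-blocked protein-A agarose. Peaks were compared by normalized average read counts.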

MA93 Ras cells = test: Proliferation assay; assay type: cell-based; conditions: Homo sapiens, MA9.3RAS, 72 h
Outline: as §1

SET-2 cells = test: Proliferation assay; assay type: cell-based; conditions: Homo sapiens, SET-2, 72 h
Outline: as §2

[12] = tested on: MV4:11 cells expressing shRNAs against p53; test: Proliferation assay in MV4:11 cells expressing p53 or scrambled shRNAs; assay type: cell-based; conditions: Homo sapiens, MV4-11, 72 h, MV4:11 expressing p53 shRNA_941, 3-day treatment
Outline: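 Proliferation was measured in MV4:11 cells carrying scrambled, p53 sh_427 or p53 sh_941 shRNA. Cells received 3-day test compound treatment in a dose–response series, with GI50 derived from the curves.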

With `Cc1nc(F)ccc1-c1cc(Cn2ccn(C)c2=N)cc(C(=O)NCc2ccc(Cl)c(Cl)c2)c1` [Compound C6, N-(3,4-Dichlorobenzyl)-3-(6-fluoro-2-methylpyridin-3-yl)-5-((2-imino-3-methyl-2,3-dihydro-1H-imidazol-1-yl)methyl)benzamide] the GI50 (THP-1 cells) was > 50 µM, the GI50 (MA93 cells) was 5.04 ± 0.431 µM and the GI50 (MV4:11 cells [1]; Homo sapiens, MV4-11, 72 h) was 2 µM. For the same compound, the GI50 (MV4:11 cells [1]) was 3.2 ± 0.213 µM, the “annexin V staining, apoptotic cells” value (MV4:11 cells [2]) was “appearance of apoptotic cells” and the “cell-cycle distribution, sub-G1 DNA content” value (MV4:11 cells [3]) was “time-dependent increase in cells with a sub-G1 DNA content”. The “SPR affinity for WDR5 relative to values calculated by TR-FRET” value (WDR5 [4]) was ≤ 2 fold, the Kd (WDR5 [5]) was ~0.0001 µM and the WDR5 protein levels (WDR5 [6]) was “no measurable effect on WDR5 levels”. The GI50 (NOMO-1 cells) was > 50 µM, the “time to detection of cleaved PARP-1” value [7] was ≤ 24 h and the GI50 (MONO-Mac-6 cells) was 31.7 ± 2.32 µM. For the same compound, the “transcription of RPGs” value [8] was “inhibited the transcription of RPGs”, the “DNA damage response, accumulation of γ-H2AX foci” value [9] was “does not induce a robust DNA damage response” and the GI50 (GDM-1 cells) was > 50 µM. For the same compound, the “NPM1 distribution, nucleolar stress” value [10] was “redistribution of nucleophosmin (NPM1) from the nucleolus to the nucleoplasm”, the “WDR5 binding events on chromatin” value (WDR5 [11]) was “robust decrease in all detectable WDR5 binding events” and the GI50 (MA93 Ras cells) was 20.8 ± 2.62 µM. For the same compound, the GI50 (SET-2 cells) was > 50 µM and the GI50 [12] was 15 µM.
